The source made the active and inactive calls. The rule behind the calls is not given here.
Assays:
[1] = molecular target: Acetylcholine receptor; alpha1/beta1/delta/gamma (Homo sapiens) (UniProt P02708+P07510+P11230+Q07001); experiment: Agonist activity at alpha1betagammadelta nACHR in human TE671/RD cells by 86Rb+ efflux assay; assay type: functional, cell-based
Rattus norvegicus = organism: Rattus norvegicus; experiment: Displacement of [3H]epibatidine from rat forebrain alpha4beta2* nACHR at 10 uM
[2] = molecular target: Neuronal acetylcholine receptor; alpha2/beta4 (Rattus norvegicus) (UniProt P12389+P12392); experiment: Displacement of [3H]epibatidine from rat alpha2beta4 nACHR at 10 uM; assay type: protein-complex assay
[3] = Binding affinity to rat forebrain alpha7* nACHR at 10 uM
[4] = molecular target: Neuronal acetylcholine receptor subunit alpha-7 (Rattus norvegicus, UniProt Q05941); experiment: Binding affinity to rat alpha7 nACHR […]
[5] = Inhibition of histamine receptor at 10 uM
[6] = Inhibition of sigma receptor at 10 uM
[7] = Inhibition of opioid receptor at 10 uM
[8] = Inhibition of muscarinic receptor at 10 uM
[9] = Inhibition of adrenergic receptor at 10 uM
Liver microsomes [10] = experiment: Drug metabolism in human liver microsomes assessed as unchanged parent compound at 1 to 10 uM; assay type: ADME, Microsome; conditions: TDE = time-dependent effect
Outline: (§1)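 Test article incubated with human liver microsomes at 1 and 10 μM. Samples taken at 0, 15, 30 and 60 min, and parent remaining quantified by LC-MS/MS.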

[11] = molecular target: Neuronal acetylcholine receptor; alpha2/beta4 (Rattus norvegicus, UniProt P12389+P12392); experiment: Displacement of [3H]epibatidine from rat alpha2beta4 nACHR; assay type: protein-complex assay
[12] = molecular target: Neuronal acetylcholine receptor; alpha3/beta2 (Rattus norvegicus, UniProt P04757+P12390); experiment: Displacement of [3H]epibatidine from rat alpha3beta2 nACHR; assay type: protein-complex assay
[13] = Displacement of [3H]epibatidine from rat forebrain alpha4beta2* nACHR
[14] = molecular target: Neuronal acetylcholine receptor; alpha4/beta4 (Rattus norvegicus, UniProt P09483+P12392); experiment: Displacement of [3H]epibatidine from rat alpha4beta4 nACHR; assay type: protein-complex assay
[15] = molecular target: T1, Neuronal acetylcholine receptors; alpha-3/beta-4, alpha-5, beta-2 (Homo sapiens) (UniProt P17787+P30926+P32297+P30532); experiment: Agonist activity at alpha3beta4alpha5beta2 nACHR in human SH-SY5Y cells at 10 uM by 86Rb+ efflux assay; assay type: functional, cell-based
T1 sequence (P17787 whole entry, looked up): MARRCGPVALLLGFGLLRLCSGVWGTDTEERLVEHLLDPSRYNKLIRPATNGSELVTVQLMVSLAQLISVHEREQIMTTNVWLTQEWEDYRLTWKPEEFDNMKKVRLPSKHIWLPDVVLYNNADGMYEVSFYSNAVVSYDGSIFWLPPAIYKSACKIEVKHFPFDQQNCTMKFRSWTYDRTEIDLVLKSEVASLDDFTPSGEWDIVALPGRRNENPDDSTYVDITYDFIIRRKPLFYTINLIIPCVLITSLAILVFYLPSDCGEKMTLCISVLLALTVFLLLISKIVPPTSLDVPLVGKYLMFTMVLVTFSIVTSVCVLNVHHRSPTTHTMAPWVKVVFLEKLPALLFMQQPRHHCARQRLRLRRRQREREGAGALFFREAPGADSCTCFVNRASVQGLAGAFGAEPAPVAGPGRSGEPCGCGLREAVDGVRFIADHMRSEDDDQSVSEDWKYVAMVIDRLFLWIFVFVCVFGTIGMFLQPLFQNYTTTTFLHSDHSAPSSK
T1 sequence (P30532 whole entry, looked up): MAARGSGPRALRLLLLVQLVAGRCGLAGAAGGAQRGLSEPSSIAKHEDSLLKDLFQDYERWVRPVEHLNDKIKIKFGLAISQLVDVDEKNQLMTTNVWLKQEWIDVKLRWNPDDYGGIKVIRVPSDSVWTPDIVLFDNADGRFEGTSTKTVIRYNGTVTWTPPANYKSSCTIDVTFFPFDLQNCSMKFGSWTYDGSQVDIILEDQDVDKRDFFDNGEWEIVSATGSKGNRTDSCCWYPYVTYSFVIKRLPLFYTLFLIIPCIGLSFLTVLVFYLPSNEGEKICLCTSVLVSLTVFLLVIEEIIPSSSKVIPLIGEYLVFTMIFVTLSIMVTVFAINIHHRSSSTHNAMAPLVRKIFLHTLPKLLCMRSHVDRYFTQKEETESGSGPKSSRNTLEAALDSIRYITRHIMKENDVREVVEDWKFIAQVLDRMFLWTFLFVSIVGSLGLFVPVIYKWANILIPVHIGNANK
T1 sequence (P30926 whole entry, looked up): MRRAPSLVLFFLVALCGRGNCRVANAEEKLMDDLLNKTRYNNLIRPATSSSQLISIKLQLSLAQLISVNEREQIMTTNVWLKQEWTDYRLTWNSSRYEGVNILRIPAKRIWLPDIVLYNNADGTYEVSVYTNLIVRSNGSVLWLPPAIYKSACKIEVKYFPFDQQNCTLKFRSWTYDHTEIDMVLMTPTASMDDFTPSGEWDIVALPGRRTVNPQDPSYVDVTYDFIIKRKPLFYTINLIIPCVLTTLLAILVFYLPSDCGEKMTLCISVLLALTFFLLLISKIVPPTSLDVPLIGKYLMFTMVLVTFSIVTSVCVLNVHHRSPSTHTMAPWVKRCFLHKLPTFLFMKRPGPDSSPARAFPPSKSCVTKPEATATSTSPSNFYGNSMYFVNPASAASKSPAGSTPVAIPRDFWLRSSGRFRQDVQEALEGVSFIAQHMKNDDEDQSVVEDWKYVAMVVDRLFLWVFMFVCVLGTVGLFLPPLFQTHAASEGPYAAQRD
T1 sequence (P32297 whole entry, looked up): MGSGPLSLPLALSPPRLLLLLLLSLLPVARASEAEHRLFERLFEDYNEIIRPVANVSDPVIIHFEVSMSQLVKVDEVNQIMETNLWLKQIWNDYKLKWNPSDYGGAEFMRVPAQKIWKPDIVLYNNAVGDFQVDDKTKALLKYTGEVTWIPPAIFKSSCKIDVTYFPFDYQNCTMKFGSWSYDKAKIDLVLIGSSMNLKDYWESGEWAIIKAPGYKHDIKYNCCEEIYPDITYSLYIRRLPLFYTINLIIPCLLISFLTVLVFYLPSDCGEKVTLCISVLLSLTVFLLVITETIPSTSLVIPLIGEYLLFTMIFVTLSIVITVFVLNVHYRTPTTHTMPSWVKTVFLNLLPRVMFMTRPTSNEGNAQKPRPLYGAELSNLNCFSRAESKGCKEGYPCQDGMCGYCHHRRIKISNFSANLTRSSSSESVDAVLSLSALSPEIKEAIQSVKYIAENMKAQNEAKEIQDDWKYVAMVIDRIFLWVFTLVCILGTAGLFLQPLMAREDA

[16] = molecular target: T1, Neuronal acetylcholine receptors; alpha-3/beta-4, alpha-5, beta-2 (Homo sapiens); experiment: Inhibition of alpha3beta4alpha5beta2 nACHR in human SH-SY5Y cells at 10 uM by 86Rb+ efflux assay; assay type: cell-based
Mus musculus [17] = experiment: Antidepressant activity in BALB/cJ mouse assessed as reduction in immobility at 1 mg/kg, ip measured after 30 mins post drug administration by forced swim test; assay type: functional, organism-based; parameters: dose 1 mg/kg
Outline: (§2)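 Male BALB/cJ mice aged 8–10 weeks; drug given in injectable water by IP injection at 10 mL/kg. Thirty minutes later each mouse was placed in a glass cylinder of water at 23±1 °C, 12 cm deep. Immobility (floating) was scored over a 6 min trial. n = 9–10/group; ANOVA followed by Fisher's PLSD versus vehicle.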

Mus musculus [18] = experiment: Antidepressant activity in BALB/cJ mouse assessed as reduction in immobility at 5 mg/kg, ip measured after 30 mins post drug administration by forced swim test; assay type: functional, organism-based; parameters: dose 5 mg/kg; outline: as §2
Mus musculus [19] = experiment: Antidepressant activity in BALB/cJ mouse assessed as reduction in immobility at 5 mg/kg, po measured after 30 mins post drug administration by forced swim test; assay type: functional, organism-based; parameters: dose 5 mg/kg
Outline: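 Male BALB/cJ mice aged 8–10 weeks; drug given in injectable water by oral gavage at 10 mL/kg. Thirty minutes later each mouse was placed in water at 23±1 °C, 12 cm deep. Immobility time was recorded over a 6 min trial. n = 9–10/group; ANOVA followed by Fisher's PLSD.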

[20] = Inhibition of GABA receptor at 10 uM
[21] = Inhibition of dopamine receptor at 10 uM
[22] = Inhibition of serotonin receptor at 10 uM
Liver microsomes [23] = experiment: Drug metabolism in rat liver microsomes assessed as unchanged parent compound at 1 to 10 uM; assay type: ADME, Microsome; conditions: TDE = time-dependent effect
CYP1A2 [24] = molecular target: T2, CYP1A2 (Homo sapiens, UniProt P05177); experiment: Inhibition of human liver microsome CYP1A2 using phenacetin as substrate assessed as residual activity at 1 uM; assay type: ADME; conditions: human liver microsomes, probe phenacetin, read-out: Activity
T2 sequence (P05177 whole entry, canonical isoform): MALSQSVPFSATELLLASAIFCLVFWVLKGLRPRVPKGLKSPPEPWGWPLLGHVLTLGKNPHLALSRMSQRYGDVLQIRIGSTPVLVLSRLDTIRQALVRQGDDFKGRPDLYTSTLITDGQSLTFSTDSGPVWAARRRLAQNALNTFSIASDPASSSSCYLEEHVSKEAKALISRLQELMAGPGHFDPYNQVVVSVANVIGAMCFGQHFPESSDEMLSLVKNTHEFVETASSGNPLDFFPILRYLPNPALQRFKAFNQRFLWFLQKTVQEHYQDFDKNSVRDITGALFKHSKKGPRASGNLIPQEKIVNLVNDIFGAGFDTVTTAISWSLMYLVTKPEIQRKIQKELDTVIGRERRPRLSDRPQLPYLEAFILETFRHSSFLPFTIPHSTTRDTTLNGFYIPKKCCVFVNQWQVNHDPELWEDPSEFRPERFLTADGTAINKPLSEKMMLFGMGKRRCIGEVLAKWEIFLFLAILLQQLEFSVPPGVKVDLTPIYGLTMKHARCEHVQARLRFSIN
Outline: (§3)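 Human liver microsomes in a high-throughput multiple-CYP assay covering CYP1A2, 2B6, 2C9, 2C19, 2D6 and 3A4. Test compound at 1 and 10 μM; isoform activity expressed as % of control.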

CYP2B6 [25] = molecular target: T3, CYP2B6 (Homo sapiens, UniProt P20813); experiment: Inhibition of human liver microsome CYP2B6 using bupropion as a substrate assessed as residual activity at 1 uM; assay type: ADME; conditions: human liver microsomes, probe bupropion, read-out: Activity; outline: as §3
T3 sequence (P20813 whole entry): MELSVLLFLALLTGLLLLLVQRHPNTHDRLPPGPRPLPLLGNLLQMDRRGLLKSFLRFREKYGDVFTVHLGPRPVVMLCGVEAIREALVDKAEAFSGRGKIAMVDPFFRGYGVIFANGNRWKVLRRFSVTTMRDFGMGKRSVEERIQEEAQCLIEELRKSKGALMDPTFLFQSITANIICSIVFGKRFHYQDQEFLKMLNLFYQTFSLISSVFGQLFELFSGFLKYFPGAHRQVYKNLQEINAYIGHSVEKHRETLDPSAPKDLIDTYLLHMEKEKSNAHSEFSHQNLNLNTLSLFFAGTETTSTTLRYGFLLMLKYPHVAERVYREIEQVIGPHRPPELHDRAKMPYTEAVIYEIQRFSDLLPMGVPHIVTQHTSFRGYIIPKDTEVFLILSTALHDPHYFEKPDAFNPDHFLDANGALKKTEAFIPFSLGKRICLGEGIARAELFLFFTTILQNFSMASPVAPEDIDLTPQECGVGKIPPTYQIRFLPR

CYP2C9 [26] = molecular target: T4, CYP2C9 (Homo sapiens, UniProt P11712); experiment: Inhibition of human liver microsome CYP2C9 using diclofenac as substrate assessed as residual activity at 1 uM; assay type: ADME; conditions: human liver microsomes, probe diclofenac, read-out: Activity; outline: as §3
T4 sequence (P11712 whole entry): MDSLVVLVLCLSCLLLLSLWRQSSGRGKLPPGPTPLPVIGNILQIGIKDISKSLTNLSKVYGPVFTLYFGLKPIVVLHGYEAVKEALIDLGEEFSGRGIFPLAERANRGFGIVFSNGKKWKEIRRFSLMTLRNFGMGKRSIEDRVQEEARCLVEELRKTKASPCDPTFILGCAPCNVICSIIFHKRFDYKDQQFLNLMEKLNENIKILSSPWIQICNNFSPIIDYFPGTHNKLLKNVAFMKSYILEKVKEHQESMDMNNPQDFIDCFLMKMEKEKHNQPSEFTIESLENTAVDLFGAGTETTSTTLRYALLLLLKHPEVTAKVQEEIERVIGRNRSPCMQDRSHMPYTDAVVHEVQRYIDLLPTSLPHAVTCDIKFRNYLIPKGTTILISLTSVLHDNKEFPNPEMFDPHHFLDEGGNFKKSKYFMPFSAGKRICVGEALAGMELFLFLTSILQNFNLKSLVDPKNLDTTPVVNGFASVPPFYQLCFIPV

CYP2C19 [27] = molecular target: T5, CYP2C19 (Homo sapiens, UniProt P33261); experiment: Inhibition of human liver microsome CYP2C19 using mephenytoin as substrate assessed as residual activity at 1 uM; assay type: ADME; conditions: human liver microsomes, probe mephenytoin, read-out: Activity; outline: as §3
T5 sequence (P33261 whole entry): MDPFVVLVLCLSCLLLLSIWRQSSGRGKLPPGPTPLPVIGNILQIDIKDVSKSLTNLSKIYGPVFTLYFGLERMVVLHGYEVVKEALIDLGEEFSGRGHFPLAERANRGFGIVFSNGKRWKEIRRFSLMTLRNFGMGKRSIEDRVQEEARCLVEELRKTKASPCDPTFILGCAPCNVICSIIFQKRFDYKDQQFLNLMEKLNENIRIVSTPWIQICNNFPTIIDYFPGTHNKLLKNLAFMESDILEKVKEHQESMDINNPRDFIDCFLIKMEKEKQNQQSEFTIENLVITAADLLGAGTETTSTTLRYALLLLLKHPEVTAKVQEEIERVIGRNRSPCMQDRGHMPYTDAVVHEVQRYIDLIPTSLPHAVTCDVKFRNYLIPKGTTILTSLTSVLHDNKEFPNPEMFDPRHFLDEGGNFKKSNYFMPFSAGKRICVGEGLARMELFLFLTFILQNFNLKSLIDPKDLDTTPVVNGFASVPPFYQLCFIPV

CYP2D6 [28] = molecular target: T6, CYP2D6 (Homo sapiens, UniProt P10635); experiment: Inhibition of human liver microsome CYP2D6 using bufuralol as substrate assessed as residual activity at 1 uM; assay type: ADME; conditions: human liver microsomes, probe bufuralol, read-out: Activity; outline: as §3
T6 sequence (P10635 whole entry): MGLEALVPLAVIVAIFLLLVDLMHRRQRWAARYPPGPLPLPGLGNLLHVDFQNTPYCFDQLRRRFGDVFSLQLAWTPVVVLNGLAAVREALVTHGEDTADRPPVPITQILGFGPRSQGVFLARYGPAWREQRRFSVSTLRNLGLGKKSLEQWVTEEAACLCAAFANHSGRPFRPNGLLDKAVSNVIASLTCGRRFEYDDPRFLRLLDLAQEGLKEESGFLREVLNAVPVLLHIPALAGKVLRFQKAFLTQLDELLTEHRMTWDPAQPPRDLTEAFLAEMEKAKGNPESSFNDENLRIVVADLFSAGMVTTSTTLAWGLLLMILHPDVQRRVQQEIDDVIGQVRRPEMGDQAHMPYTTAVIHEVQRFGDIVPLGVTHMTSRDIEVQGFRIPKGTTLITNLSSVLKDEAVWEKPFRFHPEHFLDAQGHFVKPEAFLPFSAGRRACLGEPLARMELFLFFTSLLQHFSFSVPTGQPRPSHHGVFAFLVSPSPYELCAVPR

CYP3A4 [29] = molecular target: T7, CYP3A4 (Homo sapiens, UniProt P08684); experiment: Inhibition of human liver microsome CYP3A4 using testosterone as substrate assessed as residual activity at 1 uM; assay type: ADME; conditions: human liver microsomes, probe testosterone, read-out: Activity; outline: as §3
T7 sequence (P08684 whole entry): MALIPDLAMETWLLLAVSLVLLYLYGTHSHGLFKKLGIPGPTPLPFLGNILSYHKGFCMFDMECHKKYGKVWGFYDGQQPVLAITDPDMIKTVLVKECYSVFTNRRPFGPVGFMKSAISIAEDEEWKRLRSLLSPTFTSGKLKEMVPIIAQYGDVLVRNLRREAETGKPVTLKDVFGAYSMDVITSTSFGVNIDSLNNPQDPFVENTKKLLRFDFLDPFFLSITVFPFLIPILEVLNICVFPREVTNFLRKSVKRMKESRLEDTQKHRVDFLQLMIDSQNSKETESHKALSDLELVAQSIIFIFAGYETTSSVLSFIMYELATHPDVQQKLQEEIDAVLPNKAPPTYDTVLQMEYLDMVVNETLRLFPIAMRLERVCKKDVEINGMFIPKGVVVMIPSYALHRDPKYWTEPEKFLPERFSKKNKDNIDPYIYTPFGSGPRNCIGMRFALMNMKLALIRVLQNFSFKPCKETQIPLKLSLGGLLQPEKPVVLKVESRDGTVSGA

CYP3A4 [30] = molecular target: T7, CYP3A4; experiment: Inhibition of human liver microsome CYP3A4 using midazolam as substrate assessed as residual activity at 1 uM; assay type: ADME; conditions: human liver microsomes, probe midazolam, read-out: Activity; outline: as §3
CYP1A2 [31] = molecular target: T2, CYP1A2; experiment: Inhibition of human liver microsome CYP1A2 using phenacetin as substrate assessed as residual activity at 10 uM; assay type: ADME; conditions: human liver microsomes, probe phenacetin, read-out: Activity; outline: as §3
CYP2B6 [32] = molecular target: T3, CYP2B6; experiment: Inhibition of human liver microsome CYP2B6 using bupropion as substrate assessed as residual activity at 10 uM; assay type: ADME; conditions: human liver microsomes, probe bupropion, read-out: Activity; outline: as §3
CYP2C9 [33] = molecular target: T4, CYP2C9; experiment: Inhibition of human liver microsome CYP2C9 using diclofenac as substrate assessed as residual activity at 10 uM; assay type: ADME; conditions: human liver microsomes, probe diclofenac, read-out: Activity; outline: as §3
CYP2C19 [34] = molecular target: T5, CYP2C19; experiment: Inhibition of human liver microsome CYP2C19 using mephenytoin as substrate assessed as residual activity at 10 uM; assay type: ADME; conditions: human liver microsomes, probe mephenytoin, read-out: Activity; outline: as §3
CYP2D6 [35] = molecular target: T6, CYP2D6; experiment: Inhibition of human liver microsome CYP2D6 using […] as substrate assessed as residual activity at 10 uM; assay type: ADME; conditions: human liver microsomes, probe burfuralol, read-out: Activity; outline: as §3
CYP3A4 [36] = molecular target: T7, CYP3A4; experiment: Inhibition of human liver microsome CYP3A4 using testosterone as substrate assessed as residual activity at 10 uM; assay type: ADME; conditions: human liver microsomes, probe testosterone, read-out: Activity; outline: as §3
CYP3A4 [37] = molecular target: T7, CYP3A4; experiment: Inhibition of human liver microsome CYP3A4 using midazolam as substrate assessed as residual activity at 10 uM; assay type: ADME; conditions: human liver microsomes, probe midazolam, read-out: Activity; outline: as §3
[38] = Metabolic stability in human liver microsomes assessed as unchanged parent compound at 1 uM after 60 mins; assay type: ADME, Microsome; conditions: read-out: Stability; outline: as §1
[39] = Metabolic stability in human liver microsomes assessed as unchanged parent compound at 10 uM after 60 mins; assay type: ADME, Microsome; conditions: read-out: Stability
Outline: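 Test article incubated with human liver microsomes at 1 μM and 10 μM; aliquots taken at 0, 15, 30 and 60 min and analysed by LC-MS/MS for remaining unchanged parent drug.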

[40] = Metabolic stability in rat liver microsomes assessed as unchanged parent compound at 1 uM after 60 mins; assay type: ADME, Microsome; conditions: read-out: Stability
[41] = Metabolic stability in rat liver microsomes assessed as unchanged parent compound at 10 uM after 60 mins; assay type: ADME, Microsome; conditions: read-out: Stability
[42] = Plasma protein binding in human at 0.1 to 10 uM by equilibrium dialysis; assay type: ADME, cell-free; conditions: read-out: PPB (converted)
Outline: (§4)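 Equilibrium dialysis against human or mouse plasma, with test compound at 0, 0.1, 1 and 10 μM; results expressed as mean percentage of compound bound to plasma proteins.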

[43] = Plasma protein binding in mouse at 0.1 to 10 uM by equilibrium dialysis; assay type: ADME, cell-free; conditions: read-out: PPB (converted); outline: as §4
hERG (KCNH2) = hERG (KCNH2) (Homo sapiens, UniProt Q12809); experiment: Inhibition of human recombinant ERG expressed in HEK293 cells at 10 uM by fluorescence-based membrane potential analysis; assay type: cell-based; conditions: HEK293 cells expressing human recombinant ERG
Outline: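 HEK293 cells stably expressing recombinant human hERG, read in a fluorescence-based membrane potential assay. Test compound at 10 μM, compared with a negative control.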

SMILES: c1ccc(OCc2cc(OC[C@@H]3CCN3)on2)cc1
- Activity [1]: inactive

SMILES: COCc1cc(OC[C@@H]2CCN2)no1
- Activity (Rattus norvegicus): < 50%
- Activity [2]: < 50%

SMILES: O=C(Nc1ccccc1)OCc1cc(OC[C@@H]2CCN2)on1
- Activity [1]: inactive

SMILES: Cc1cc(OC[C@@H]2CCN2)on1
- Ki [3]: 6.79 µM
- Ki [4]: 2.89 µM
- inhibition [5]: > 50%
- inhibition [6]: > 50%
- inhibition [7]: > 50%
- inhibition [8]: > 50%
- inhibition [9]: > 50%
- Drug metabolism (Liver microsomes [10]): tde
- Ki [11]: 0.311 µM
- Ki [12]: 0.0087 µM
- Ki [13]: 0.012 µM
- Ki [14]: 0.086 µM
- Activity [1]: inactive
- Efficacy [15]: 120%
- Efficacy [16]: > 70%
- Activity (Mus musculus [17]): Active
- Activity (Mus musculus [18]): Active
- Activity (Mus musculus [19]): Active
- inhibition [20]: > 50%
- inhibition [21]: > 50%
- inhibition [22]: > 50%
- Drug metabolism (Liver microsomes [23]): tde
- activity at 1 µM (CYP1A2 [24]): < 70%
- activity at 1 µM (CYP2B6 [25]): < 70%
- activity at 1 µM (CYP2C9 [26]): < 70%
- activity at 1 µM (CYP2C19 [27]): < 70%
- activity at 1 µM (CYP2D6 [28]): < 70%
- activity at 1 µM (CYP3A4 [29]): < 70%
- activity at 1 µM (CYP3A4 [30]): < 70%
- activity at 10 µM (CYP1A2 [31]): < 70%
- activity at 10 µM (CYP2B6 [32]): < 70%
- activity at 10 µM (CYP2C9 [33]): < 70%
- activity at 10 µM (CYP2C19 [34]): < 70%
- activity at 10 µM (CYP2D6 [35]): < 70%
- activity at 10 µM (CYP3A4 [36]): < 70%
- activity at 10 µM (CYP3A4 [37]): < 70%
- remaining at 1 h, 1 µM [38]: 53.4%
- remaining at 1 h, 10 µM [39]: 67.2%
- remaining at 1 h, 1 µM [40]: 67.5%
- remaining at 1 h, 10 µM [41]: 73.7%
- fraction unbound at up to 10 µM [42]: 0.918
- fraction unbound at up to 10 µM [43]: 0.871
- inhibition at 10 µM (hERG (KCNH2)): 0%

SMILES: CCNC(=O)OCc1cc(OC[C@@H]2CCN2)on1
- Activity [1]: inactive

From ChEMBL document CHEMBL2163280 (J Med Chem, 2012)
